# Assay outcomes from PubChem.
# An excerpt weighted towards active compounds, which were near 1.6% of everything screened.
# PKA-R1A act = activates the PKA-R1A holoenzyme complex | 340,000 compounds, 0.083% hits | activation, % at 11.4 µM | PKA-R1A dissociation, Cy5-IP20 fluorescence polarization; scaled: DMSO 0%, 113 µM cGMP 100%;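 active means percent activation above the mean of all tested compounds plus 3 SD, cut at about 19% in these data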;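 further: higher means more PKAc released from R1A so a rise in polarization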
# NR2E3 ag-1 = agonists of human NR2E3 nuclear receptor; Q9Y5X4; CHO-S Gal4-NCOR/VP16-NR2E3 two-hybrid, luciferase; inhibition of corepressor binding, % at 3.98 µM; 360,000 compounds, 0.35% hits; AID 602229;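 active means inhibition above the mean of all tested compounds plus 3 SD, cut at about 70% in these data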;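 further: higher means lower luciferase signal from less NR2E3 corepressor binding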
# NR2E3 ag-2 = activates human photoreceptor nuclear receptor NR2E3. Q9Y5X4. GST-NR2E3/biotin-RetCOR TR-FRET, 1536-well. inhibition of corepressor binding, % at 4.78 µM. 320,000 compounds, 0.12% hits. AID 2300;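 active means percent inhibition above the cutoff of mean plus 3 SD of all tested compounds, set per screening campaign, cut at about 20% in these data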
#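 Material: NR2E3–RetCOR corepressor complex / Amount: 1.35 nM GST-NR2E3 / Medium: Tris pH 7.5 / Compound: single nominal compound dose of 4.8 µM / Incubation: 5 h at 4 °C / Technique: TR-FRET, Eu(K)-anti-GST donor, streptavidin-D2 acceptor, ex 340, em 617/671 nm / Read-out basis: percent loss of FRET ratio relative to control wells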
# PG9 binder = binds the HIV-1 gp120 antibody PG9. 360,000 compounds, 0.43% hits. TR-FRET gp120-PG9 antibody binding. inhibition, % at 6.7 µM; in the data active means inhibition above about 8.5%
# PKA-R2B act = PKA-R2B complex activation | PKA-R2B holoenzyme dissociation, Cy5-IP20 fluorescence polarization; R2B truncated from residue 108, S112A mutant; 0% DMSO only, 100% 113 µM cGMP | activation, % at 11.4 µM | AID 504700 | 340,000 compounds, 0.079% hits;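 active means activation above a cutoff set at the mean over all compounds plus 3 SD, cut at about 18% in these data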;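 further: higher means more holoenzyme dissociation and a rise in polarization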
# Rev-erbA mod = modulators of human Rev-erb alpha DNA binding; P20393; Rev-erbα–FITC-DNA binding, fluorescence polarization, 90 min; activity, % at 10 µM; 370,000 compounds, 0.79% hits;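 active means activity above about 14%, limit read from the data; passing the limit was not always enough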
# Target sequence (P20393 whole entry, looked up): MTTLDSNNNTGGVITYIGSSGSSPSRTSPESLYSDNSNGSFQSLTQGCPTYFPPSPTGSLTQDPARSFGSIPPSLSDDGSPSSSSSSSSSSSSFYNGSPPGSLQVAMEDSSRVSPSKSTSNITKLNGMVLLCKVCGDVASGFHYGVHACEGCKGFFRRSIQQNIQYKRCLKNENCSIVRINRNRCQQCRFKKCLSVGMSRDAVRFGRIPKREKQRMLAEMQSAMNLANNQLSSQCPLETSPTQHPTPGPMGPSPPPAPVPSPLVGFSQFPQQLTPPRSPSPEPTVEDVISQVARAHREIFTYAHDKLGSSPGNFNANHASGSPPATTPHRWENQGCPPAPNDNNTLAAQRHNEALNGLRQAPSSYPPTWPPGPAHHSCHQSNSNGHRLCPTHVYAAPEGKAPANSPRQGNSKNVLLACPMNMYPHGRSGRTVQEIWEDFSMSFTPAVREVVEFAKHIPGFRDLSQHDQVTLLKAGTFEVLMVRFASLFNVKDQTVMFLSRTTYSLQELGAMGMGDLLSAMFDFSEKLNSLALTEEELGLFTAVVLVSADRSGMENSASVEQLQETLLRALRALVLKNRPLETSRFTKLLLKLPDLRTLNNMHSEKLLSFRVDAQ
# Rev-erbA confirm = confirmation of modulators of human Rev-erb alpha DNA binding. shares compounds with Rev-erbA mod. Rev-erb alpha FITC-DNA binding, fluorescence polarization, 90 min. activation, % at 25 µM. 3,000 compounds, 61% hits. AID 1259319;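 active means activation at or above a set limit, or at least 3 SD above the negative control mean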
# RORg DNA counter = affects RORgamma DNA binding in a Rev-erb alpha counter-screen | IC50, µM | purified RORgamma protein-FITC-DNA binding, fluorescence polarization | 910 compounds, 8% hits | shares compounds with Rev-erbA mod;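 active means Compounds whose fitted half-maximal concentration for disrupting protein-DNA binding is below 10 micromolar; the record names Rev-erb in its text, so the target is in doubt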
# Hits are given with their value; – = inactive; · = no result given.
SMILES,PKA-R1A act,NR2E3 ag-1,NR2E3 ag-2,PG9 binder,PKA-R2B act,Rev-erbA mod,Rev-erbA confirm,others
O=C(Nc1nc(-c2ccccc2)c(C(=O)c2ccccc2)s1)c1ccc(S(=O)(=O)N2CCCCC2)cc1,–,–,–,–,–,23,85,RORg DNA counter=–
Cc1ccc(OCC(=O)Oc2c(C)cccc2C)cc1,–,–,–,–,–,–,·,
CCCCOC(=O)Cc1c(O)c2ccccc2[nH]c1=O,–,–,–,–,–,–,·,
Cc1cccc(-c2cccc3c4c([nH]c23)[C@@H]2C[C@H](N(C)C(=O)NC3CCCCC3)[C@H]([C@H](C)O)CN2CC4)c1,·,·,·,·,·,–,·,
CCCC(=O)O[C@]1(C(=O)CO)CCC2[C@@H]3CCC4=CC(=O)CC[C@]4(C)C3[C@@H](O)C[C@@]21C (some centres not stated),·,·,·,·,·,–,·,
COc1ccc(S(=O)(=O)Nc2ccc3c(c2)n(C)c(=O)n3C)cc1C,–,–,–,–,–,–,·,
CCOC(=O)c1sc2nc(C(C)C)c3c(c2c1N)CC(C)(C)OC3,–,–,–,–,–,23,–,
O=C(NCC1CCCO1)c1cn(Cc2ccccc2)nc1-c1ccccc1 (configuration not stated),–,–,–,–,–,27,–,
CCCCNS(=O)(=O)/C=C/c1ccc(F)cc1CNC(=O)OC(C)(C)C,·,·,·,·,·,–,·,
Cc1ccc2nc(N3CCN(S(=O)(=O)c4ccc(C)c(Cl)c4)CC3)c(C#N)cc2c1,–,–,–,–,–,189,145,RORg DNA counter=–
CSc1ccc(/C=C(\C#N)C(=O)Nc2cccc(C)c2)cc1,–,–,–,–,–,22.4,–,
COc1ccc(-c2c(C#N)c(SCC(=O)Nc3ccccc3)nc3c2CCCC3)cc1,–,–,–,–,–,45,29,
CCOC(=O)c1sc(NC(=O)C(C)C)c(C#N)c1C,–,–,–,–,–,47.0,25.9,
Cc1ccc(/C=C2\SC(=S)N(Cc3ccccc3)C2=O)o1,–,–,–,–,–,–,·,
OCCN1CCCC12CCC(c1ccccc1)CC2 (configuration not stated),·,·,·,·,·,–,·,
COc1ccc(C(=O)c2c(-c3ccc(OC)cc3)oc3ccc(-c4ccc(OC)nc4)cc23)cc1,–,–,–,–,–,17,–,
Cc1nn(C)c(C)c1CN(C)S(=O)(=O)c1ccc(F)cc1,–,–,–,–,–,–,·,
Cc1ccc(C(=O)N2N=C(c3ccccc3O)CC2c2ccccc2)cc1 (configuration not stated),–,–,–,–,–,38,25,
COc1ccc(N/C=C/C(=O)c2ccc(OC)c(OC)c2)cc1,–,–,–,–,–,–,·,
CC(C)(C)c1ccc(-c2nnc3sc(-c4ccccn4)nn23)cc1,–,–,–,–,–,22,21,
O=C(Nc1ccc(F)cc1)c1cc(-c2ccncc2)nc2c(Cl)cccc12,–,–,–,–,–,24,–,
Cc1c(C(=O)NC2CCCCC2)sc2ncnc(N3CCN(c4ccccc4)CC3)c12,–,–,–,–,–,39.2,–,
CN(/N=C/c1cccnc1)c1cnn(-c2ccc(F)c(Cl)c2)c(=O)c1Cl,–,–,–,–,–,26,–,
CC1=C[C@]2(C[N+](Cc3ccccc3)=C(N)N2)n2c(=O)n(-c3ccccc3)c(=O)n2C1,·,·,·,·,·,–,·,
Cc1ccc(S(=O)(=O)C=CS(=O)(=O)c2ccc(C)cc2)cc1,–,–,·,–,–,–,·,
SMILES,PKA-R1A act,NR2E3 ag-1,NR2E3 ag-2,PG9 binder,PKA-R2B act,Rev-erbA mod,Rev-erbA confirm,others
CCC(=O)Nc1sc(C(=O)OC)c(C)c1C(=O)OC,–,–,–,–,–,–,·,
CCOC(=O)C1=C(Nc2ccc(Br)cc2)CC(C)(O)C(C(=O)OCC)C1c1ccccc1 (configuration not stated),–,–,–,–,–,28,–,
CCCCOCCCNC(=O)C[C@H]1C[C@@]2(C(=O)OC)C(=C[C@H](C(C)(C)C)O[C@@H]2C)N(Cc2ccc(Cl)cc2Cl)C1=O,·,·,·,·,·,–,·,
COc1cc2c(cc1OC)C1(Nc3c-2c(C)nn3-c2ccccc2)C(=O)Nc2ccccc21 (configuration not stated),–,–,–,–,–,18,–,
Cc1cccc(-c2nnc3sc(-c4ccccc4)nn23)c1,–,–,–,–,–,82,135,
COc1cc2sc3ccc(C#Cc4ccccn4)cc3c(=O)c2cc1OC,–,–,–,–,–,26,27,
COc1ccc(CNCC#CC2=CCCCC2)c(OC)c1,·,·,·,·,·,–,·,
COc1cccc(-c2cc(C(=O)Nc3cc(C)n(Cc4ccc(Cl)cc4)n3)no2)c1,–,–,–,–,–,–,·,
CCOC(=O)N1C(=O)C[C@](Sc2ccc(OC)cc2)(C(=O)N2CCN(c3ncccn3)CC2)[C@H]1c1ccc(OC)cc1,·,·,·,·,·,–,·,
Cc1nc2sc(C(c3ccc(C(C)C)cc3)N3CCN(CCO)CC3)c(O)n2n1 (configuration not stated),–,–,–,–,–,–,·,
Cc1ccc2nc(N3CCN(c4cccc(C)c4C)CC3)c3nnnn3c2c1,–,–,–,–,–,28,71,RORg DNA counter=–
CC(=O)c1c(C)[nH]c(C(=O)COc2cc(C)cc(C)c2)c1C,–,–,–,–,–,–,·,
CCCCn1c(SCC(=O)NCc2ccco2)nc2ccc(N3CCOCC3)cc2c1=O,–,–,–,–,–,–,·,
COC(=O)[C@H]1C[C@@]2(N3CCCCC3)c3ccccc3N(S(=O)(=O)c3ccccc3)[C@H]2N1,·,·,·,·,·,–,·,
NC[C@H]1O[C@H](O[C@H]2C(O[C@@H]3O[C@H](CO)[C@@H](O)[C@H]3O)[C@@H](O)[C@H](N)C[C@@H]2N)[C@H](N)[C@@H](O)[C@@H]1O (some centres not stated),·,·,·,·,·,–,·,
C/C(=N\NC(=S)NCCc1ccccc1)c1ccc(C#N)cc1,–,–,–,–,–,–,·,
Cc1ccccc1OCC(=O)Nc1sc(C(=O)Nc2cccc(C)c2C)c(C)c1C#N,–,–,–,·,–,54,23,
COC(=O)c1ccc2c(=O)n3c(nc2c1)SCC(c1ccccc1)=N3,–,–,–,–,–,80,–,
CCOC(=O)CC[C@H]1CC[C@]2(CCCN(C(=O)c3cccnc3)C2)O1,·,·,·,·,·,–,·,
CCN(C(=O)C1CCN(c2ncccn2)CC1)c1ccccc1,·,·,·,·,·,–,·,
COC(=O)[C@]12C[C@H](CC(=O)NCc3cccs3)C(=O)N(Cc3ccco3)C1=C[C@H](COCc1ccccc1)O[C@@H]2C,·,·,·,·,·,–,·,
